For assay [1], the system named is suprachiasmatic nucleus (SCN) cells. Briefly: Whole cell patch clamp, holding current in SCN neurons. The following applies: 1 μM, six cells in the SCN. The assay is classed as cell-based, rat (Sprague Dawley). (In general: In patch-clamp work, channel activity is measured electrically.)
Assay [2] shares this test system. Briefly: Spontaneous firing rate. Type of assay: cell-based, rat (Sprague Dawley). The following applies: 1 μM, six cells in the SCN. A digest of the protocol: (§1)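 Coronal hypothalamic slices (250 μm) came from halothane-anaesthetised 20–24-day-old rats, cut in ice-cold sucrose ACSF and warmed to 35°C over 30 min. Slices were held submerged in 32°C ACSF (MgCl2 1.2, CaCl2 2.4 mM) gassed with 95% O2/5% CO2. Neurons were visualised by IR-DIC and patched with 5–8 MΩ pipettes (K-gluconate internal, pH 7.2) for whole-cell current and/or voltage clamp.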

In assay [3] the test system is supraoptic nucleus (SON) neurons; μ receptor. Briefly: Whole cell patch clamp, evoked outward / holding current in SON neurons. The assay is classed as cell-based, rat (Sprague Dawley). The following applies: for holding current response in SON: 1 μM, six cells in the SON.
The test system of assay [4] is rostral supraoptic nucleus (SON) cells. Briefly: Spontaneous firing rate. Type of assay: cell-based, rat (Sprague Dawley). The note with it: 1 μM, six cells in the SON. A digest of the protocol:
as §1

Assay [5] concerns rat hippocampus membranes. In words: Agonist-stimulated [^35S]GTPγS binding in rat hippocampus membranes. The assay is classed as biochemical, rat (Wistar). Background: Binding of GTPγS marks nucleotide exchange on a G protein.
A further assay relates to mu-opioid receptor (MOR). The following applies: endomorphins EM1 and EM2; ref [5], [6], [7]; cited from earlier work.

Consider NH2-TSRTDGTQS-COO^- [Mx-2], for which the “holding current response in SCN” value in assay [1] is “no measurable difference”. Further, the “SFR response in SCN” value in assay [2] is recorded as “no measurable difference”. Besides, the “holding current response in SON” value in assay [3] is on record as “no measurable difference”. Further, in assay [4], the “SFR response in SON” value is on record as “no measurable difference”.

Regarding CTOP [reference compound], the “Mx-1 evoked current amplitude in presence of CTOP” value in assay [3] (CTOP 100 nM added to bath with 100 nM Mx-1, six SON neurons) is 3.8 ± 2.0 pA.

For the molecule “NH2-PPPRSPYSGKGLGPGNLLHSALLPIHCICLC-COO^- [Mx-3]”, in assay [5] ([^35S]GTPγS, rat hippocampus membranes, comparison with Mx-1, discussion), the “agonist-stimulated activity of Mx-3 compared with Mx-1” value is reported as “greater than that displayed by Mx-1”. For the same molecule, in assay [5] (high concentrations, for Mx-1: 1.2, 2.4 and 4.8 μM), the “[^35S]GTPγS binding at high concentrations (decrease)” value is “not observed”. The “holding current response in SCN” value in assay [1] was “no measurable difference”. The “SFR response in SCN” value in assay [2] is recorded as “no measurable difference”. In addition, the “holding current response in SON” value in assay [3] was “no measurable difference”. The “SFR response in SON” value in assay [4] is “no measurable difference”.

For the molecule Tyr-Pro-Phe-Phe-NH2 [EM2], the “binding affinity and selectivity to MOR (in words)” value in the assay on mu-opioid receptor (MOR) is “high binding affinity and selectivity to the mu-opioid receptor”.

Regarding Tyr-Pro-Trp-Phe-NH2 [EM1], in the assay with mu-opioid receptor (MOR), the “binding affinity and selectivity to MOR (in words)” value is “high binding affinity and selectivity to the mu-opioid receptor”.

With `C=CCN1CC[C@]23c4c5ccc(O)c4O[C@H]2C(=O)CC[C@@]3(O)[C@H]1C5` [naloxone, reference compound], the “inhibition of agonist effect of Mx-1 in promoting incorporation of γ-GTP” value in assay [5] (naloxone saturating concentrations (10 μM) with Mx-1) is listed as “inhibited the agonist effect of Mx-1”.

The values are drawn from article PMC5509056 (FEBS letters, 2017).
